Most compounds without a hit are left out; they make up all but 2.5% or so of the library.
Platelet DG rel – inhibitors of platelet dense granule secretion, primary screen, cell-based, MLPCN, human platelets; AID 1663, 2009; actives 0.22% (n = 300,000); inhibition, %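 (compounds screened at 7.5 µM in platelet-rich plasma)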; human platelet-rich plasma, SFLLRN dense granule ATP release, luminescence;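 active = mean replicate score, as percent of positive control, at or above 50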
TRPC6 act – mouse TRPC6 channel activators, primary screen, cell-based, HEK293, membrane potential dye; Short transient receptor potential channel 6 (Mus musculus), Q61143; HEK293-TRPC6 membrane potential dye fluorescence; hits give high values; B-score at 10 µM; actives 0.13% (n = 310,000);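 active = B-score of the integrated fluorescence ratio above library mean plus 3 SD, and starting fluorescence ratio within library mean plus 5 SD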;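 note: higher score means more depolarization so channel activation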
Target sequence (Q61143 whole entry, looked up): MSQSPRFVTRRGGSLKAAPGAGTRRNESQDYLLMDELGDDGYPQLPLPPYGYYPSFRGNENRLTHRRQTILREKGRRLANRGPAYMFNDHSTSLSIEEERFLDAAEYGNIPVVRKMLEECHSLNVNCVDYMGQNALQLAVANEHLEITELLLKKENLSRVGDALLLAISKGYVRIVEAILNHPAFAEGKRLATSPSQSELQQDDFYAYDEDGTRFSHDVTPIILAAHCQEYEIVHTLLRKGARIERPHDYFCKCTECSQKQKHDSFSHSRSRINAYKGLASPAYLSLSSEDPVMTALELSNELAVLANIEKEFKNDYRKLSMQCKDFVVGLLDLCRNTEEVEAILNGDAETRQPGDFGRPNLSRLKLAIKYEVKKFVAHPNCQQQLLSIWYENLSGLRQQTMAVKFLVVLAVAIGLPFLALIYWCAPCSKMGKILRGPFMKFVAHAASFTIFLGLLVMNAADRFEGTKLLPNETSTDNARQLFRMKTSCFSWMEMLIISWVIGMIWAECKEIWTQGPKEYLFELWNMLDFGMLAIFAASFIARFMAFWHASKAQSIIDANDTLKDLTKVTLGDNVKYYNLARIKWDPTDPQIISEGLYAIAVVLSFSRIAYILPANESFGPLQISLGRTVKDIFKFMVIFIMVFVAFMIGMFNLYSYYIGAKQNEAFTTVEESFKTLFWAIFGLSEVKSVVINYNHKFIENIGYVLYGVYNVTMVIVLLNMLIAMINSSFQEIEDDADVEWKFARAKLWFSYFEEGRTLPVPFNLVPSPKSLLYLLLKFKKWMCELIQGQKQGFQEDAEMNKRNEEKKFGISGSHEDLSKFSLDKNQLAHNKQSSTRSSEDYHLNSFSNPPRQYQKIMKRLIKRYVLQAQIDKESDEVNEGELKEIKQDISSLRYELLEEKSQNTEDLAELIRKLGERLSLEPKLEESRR
TRPC6 inh – mouse TRPC6 channel inhibitors, primary screen, cell-based, HEK293, membrane potential dye | ACh-evoked depolarization; hits give low values | B-score at 10 µM | actives 1.1% (n = 310,000);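 active = B-score under library mean minus 3 SD, initial fluorescence not abnormally high, positive integrated signal ratio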;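 note: B-score derived from integrated fluorescence ratio over the kinetic read; more negative B-score means stronger inhibition of depolarization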
TRPC4 act – activators of mouse TRPC4 channel, primary screen, Fluo4 calcium, HEK293 TRPC4beta/mu-opioid cells | Short transient receptor potential channel 4 (Mus musculus), Q9QUQ5 | Fluo4 calcium fluorescence; hits give high values | B-score at 10 µM | actives 0.49% (n = 310,000) | AID 2237, 2010;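 active = B-score above 5 SD of library B-scores, and initial fluorescence ratio not above library mean plus 5 SD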;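 note: positive B-score marks a calcium rise read as TRPC4 activation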
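Assay system: HEK293 cells stably co-expressing mouse TRPC4beta and mu-opioid receptor / Timing: Fluo4 dye loading 45 min at room temperature, 110 s recording / Signal: Fluo4 calcium-sensitive dye fluorescence, kinetic, 1 Hz baseline / Read-out: integrated baseline-normalised fluorescence ratio, converted to per-well B score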
TRPC4 PAM – positive allosteric modulators of TRPC4, primary screen, cell-based, mouse TRPC4beta, HEK293 mu-opioid, Fluo-4 calcium. Short transient receptor potential channel 4 (Mus musculus), Q9QUQ5. DAMGO EC20, Fluo-4 Ca2+ flux; hits give high values. B-score at 10 µM. actives 0.42% (n = 310,000);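 active = B-score of calcium response area above 5 SD of library B-scores, with initial fluorescence ratio within 5 SD of library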
TRPC4 block – inhibitors of mouse TRPC4 channel, primary screen, Fluo4 calcium, HEK293 TRPC4beta/mu-opioid cells. Short transient receptor potential channel 4 (Mus musculus), Q9QUQ5. DAMGO-evoked Fluo4 calcium flux; hits give low values. B-score at 10 µM. actives 0.39% (n = 300,000);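 active = B-score over 3 SD under the library average, no early fluorescence shift, positive overall ratio signal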
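Assay system: Stable TRPC4beta/mu-opioid receptor HEK293 cells | Reagent: DAMGO in two steps, submaximal then maximal | Compound dosing: Single concentration per test compound | Signal: Fluo4 Ca2+ flux fluorescence | Evaluation: Per-well B score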
Each line names hits and unclear results; the compound was inactive in the other large screens.

C/C=C/CSc1nc2c(c(=O)[nH]c(=O)n2C)n1Cc1ccc(C)cc1	none
O=C(N/N=C/c1cccc2ccccc12)c1ccccc1Cl	TRPC4 PAM 10
COc1cc(OC)c(CN2CCC(Cc3ccccc3)CC2)cc1Br	TRPC4 act 108
OCCC1CN(Cc2ccccc2-c2ccco2)CCN1Cc1ccccc1 (configuration not stated)	TRPC4 act 113
COc1cccc(NC(=O)c2cccc(C)c2[N+](=O)[O-])c1	none
Cn1c(Cl)nc2ccccc21	none
COc1ccc(C(=O)O/N=C(/C)c2cccs2)cc1	Platelet DG rel 59
O=C(Nc1ccc(N2CCOCC2)cc1)c1cn2ccccc2n1	Platelet DG rel 68
O=C1N/C(=C\c2ccc(O)cc2)C(=O)c2ccccc21	Platelet DG rel 80
Cc1cc2ccccn2c1C(=O)c1cc([N+](=O)[O-])cc([N+](=O)[O-])c1	TRPC4 PAM 12
O=S(=O)(c1ccccc1)c1nnn2c1nc(NC1CCN(Cc3ccccc3)CC1)c1ccccc12	none
COC(=O)c1sc(NC(=O)CSc2n[nH]c(N)n2)c(C(=O)OC)c1C	none
COc1ccc(Cl)cc1NC(=O)CNCC(c1ccccc1)N(C)C (configuration not stated)	TRPC4 act 49, TRPC4 block -7
O=[N+]([O-])c1ccc(/C=N/NC(=S)Nc2ccccc2C(F)(F)F)o1	none
COc1ccc(C(O)(C2CCCCC2)C(CN2CCOCC2)c2ccccc2)cc1 (configuration not stated)	TRPC4 PAM 14
CCOC(=O)c1sc2nc(CSc3ccccc3)nc(NCCN(C)C)c2c1C	TRPC4 block -5
CC1CN(c2snnc2C=C2C(=O)OC(C)(C)OC2=O)CC(C)O1 (configuration not stated)	none
CCCN(CCC)CCCNC(=O)c1ccc2c(c1)N(CC)C(=O)c1ccccc1S2=O (configuration not stated)	TRPC4 act 66
N=c1c2c(-c3ccccc3)c(-c3ccccc3)n(Cc3ccccc3)c2ncn1CCCn1ccnc1	TRPC6 inh -6.57
O=C(Nc1cc(F)ccc1F)N1CCN(c2ccnc3cc(Cl)ccc23)CC1	none
O=C(Nc1ccc(Cl)c([N+](=O)[O-])c1)c1cnccn1	TRPC4 PAM 21
COCCCN(Cc1ccco1)C(=O)Cn1ncc2c([nH]c3ccccc32)c1=O	none
CCOC(=O)C1=NNC(C(=O)c2ccccc2)C1c1ccc(C)cc1 (configuration not stated)	TRPC4 block -8
COc1ccc(-c2noc(N3CCC(C(=O)NCCCN4CCCCC4)CC3)n2)cc1	none
Clc1cccc(C[n+]2cc(-c3ccccc3)n3c2CCC3)c1	TRPC4 block -6
CCCCn1c2ccccc2c2nnc(SCCN3CCCCC3)nc21	TRPC4 block -7
Cc1ccc(-c2c(C(=O)N/N=C/C3CC=CCC3)nnn2-c2nonc2N)cc1 (configuration not stated)	none
CCOC(=O)Cn1c(=O)oc2cc(S(=O)(=O)N3CCC(N4CCCCC4)CC3)ccc21	TRPC4 PAM 11
Cc1ccc(-n2c3nc(=O)[nH]c(=O)c-3cc3cc([N+](=O)[O-])ccc32)cc1C	TRPC4 PAM 10
O=C(NCc1ccc2c(c1)OCO2)c1ccc2c(c1)N(Cc1c(F)cccc1Cl)C(=O)CS2	none
Cc1c(O)ccc(C(=O)CN2CCN(Cc3ccccc3)CC2)c1O	none
CCCn1cnnc1CNC(=O)C1CCC(=O)N(CCc2ccc(OC)cc2)C1 (configuration not stated)	none
COc1ccc(C(CNc2ccc(C(F)(F)F)cn2)N(C)C)cc1OC (configuration not stated)	TRPC4 block -6
CCOc1ccc(/C=C2\SC(=S)N(CCC(=O)N(CCO)c3ccccc3)C2=O)cc1	TRPC4 PAM 12
N#CCCn1cc(C(=O)Nc2ccc(C(=O)O)cc2)c(-c2cccc(Br)c2)n1	TRPC4 act 70
O=[N+]([O-])c1ccc(-c2n(-c3ccccn3)c3ccccc3[n+]2-c2ccccn2)cc1	none
CCC(NC(=O)Nc1nnc(C(F)(F)F)s1)(C(F)(F)F)C(F)(F)F	TRPC6 inh -6.1
CCCCN(C)CCNC(=O)c1c[nH]c2ccc(S(=O)(=O)N(CC)CC)cc2c1=O	TRPC4 PAM 20
COc1ccc(/C=N/N(C)c2cc(=O)n(C)c(=O)[nH]2)cc1OC	Platelet DG rel 74
O=C(CN1CC[n+]2c(-c3cccs3)csc21)c1ccc(Br)cc1	TRPC6 inh -5
Oc1ccccc1N=Nc1ccccc1O	none
COc1ccc(CCC(C)NCC2CCCCC2)cc1 (configuration not stated)	TRPC4 block -7
O=[N+]([O-])c1cc(C(F)(F)F)ccc1NC1CCN(Cc2ccccc2)C1 (configuration not stated)	TRPC4 PAM 50
COC(=O)CCC(=O)Nc1nnc(C(F)(F)F)s1	none
Cc1cnc([N+](=O)[O-])n1CCOC(=O)NC(=O)c1ccc(F)cc1	none
Cc1c(N(C)S(=O)(=O)c2cccc(C(=O)NCC3CCCO3)c2)c(=O)n(-c2ccccc2)n1C (configuration not stated)	none
Oc1cccc(C2c3[nH]c4ccccc4c3CCN2Cc2ccc3c(c2)CCO3)c1 (configuration not stated)	TRPC4 block -6
CC1C(C#N)=C(N)OC2=C1C(=O)CC(c1ccccc1)C2 (configuration not stated)	none
OCCNCc1cc(Br)ccc1OCc1ccc(F)cc1	TRPC4 block -6
Cc1onc(-c2ccccc2Cl)c1C(=O)NC1CCCCCC1	none
COc1ccc(NC(=O)CC2Nc3cccc4cccc(c34)NC2=O)cc1 (configuration not stated)	none
OCCCCNCc1cc(Br)ccc1OCc1ccccc1F	TRPC4 block -7
